In ChEMBL document CHEMBL5724801, “EUbOPEN Chemogenomics Library - Multiplex” (2024):
“And” between values parts separate entries of the source, which are not always exact repeats. Identical values can stand only once.

Test system: Fibroblast
Experiment: Multiplex assay against human fibroblast
Format: toxicity, cell-based
Summary of the method: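 Compound was added to live cells that had been stained at seeding with Hoechst33342, BioTracker Green Microtubule Cytoskeleton Dye, MitoTracker Red and Annexin V Alexa Fluor 680, and imaging followed on a CQ1 microscope at 37°C and 5% CO2. CellPathfinder machine-learning gating divided cells into Hoechst high-intensity objects or normal cells, normal cells into healthy, pyknosed or fragmented nuclei, and pyknosed cells into mitotic or apoptotic. Tubulin, mitochondrial-mass and membrane-permeability phenotypes are per cents of healthy-nucleus cells.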

[1] = 12 h, 1 µM, compound concentration 1 uM
[2] = 12 h, 10 µM, compound concentration 10 uM
[3] = 24 h, 1 µM, compound concentration 1 uM
[4] = 24 h, 10 µM, compound concentration 10 uM
[5] = 48 h, 1 µM, compound concentration 1 uM
[6] = 48 h, 10 µM, compound concentration 10 uM

Cc1cnc(-c2cc(N3CCN(C(=O)CCS(C)(=O)=O)CC3)ncc2Cl)c(C)c1
Population Apoptotic (%) [1]: 36% and 31%
Population Fragmented Nuclei (%) [1]: 9% and 22%
Population Healthy Nuclei (%) [1]: 71% and 36%
Population Hoechst High Intensity Objects (%) [1]: 1% and 9%
Population Membrane Permeable-Phenotype (%) [1]: 0% and 7%
Population Mitochondria Different-Phenotype (%) [1]: 7% and 10%
Population Mitotic Cells (%) [1]: 63% and 68%
Population Normal (%) [1]: 98% and 90%
Population Pyknosed Nuclei (%) [1]: 19% and 41%
Population Tubulin-Different-Phenotype (%) [1]: 20% and 50%
Total Cell Count [1]: 99 and 85
Population Apoptotic (%) [2]: 40% and 26%
Population Fragmented Nuclei (%) [2]: 13% and 21%
Population Healthy Nuclei (%) [2]: 71% and 63%
Population Hoechst High Intensity Objects (%) [2]: 4% and 1%
Population Membrane Permeable-Phenotype (%) [2]: 1%
Population Mitochondria Different-Phenotype (%) [2]: 2%
Population Mitotic Cells (%) [2]: 60% and 73%
Population Normal (%) [2]: 95% and 98%
Population Pyknosed Nuclei (%) [2]: 14% and 15%
Population Tubulin-Different-Phenotype (%) [2]: 24% and 37%
Total Cell Count [2]: 142 and 121
Population Apoptotic (%) [3]: 54% and 47%
Population Healthy Nuclei (%) [3]: 76% and 38%
Population Hoechst High Intensity Objects (%) [3]: 6% and 10%
Population Membrane Permeable-Phenotype (%) [3]: 2% and 3%
Population Mitochondria Different-Phenotype (%) [3]: 4% and 0%
Population Mitotic Cells (%) [3]: 45% and 52%
Population Normal (%) [3]: 93% and 89%
Population Pyknosed Nuclei (%) [3]: 12% and 25%
Population Tubulin-Different-Phenotype (%) [3]: 30% and 61%
Total Cell Count [3]: 97 and 91
Population Apoptotic (%) [4]: 46% and 42%
Population Fragmented Nuclei (%) [4]: 10% and 19%
Population Healthy Nuclei (%) [4]: 79% and 67%
Population Hoechst High Intensity Objects (%) [4]: 0% and 4%
Population Membrane Permeable-Phenotype (%) [4]: 2%
Population Mitochondria Different-Phenotype (%) [4]: 6% and 9%
Population Mitotic Cells (%) [4]: 53% and 57%
Population Normal (%) [4]: 99% and 95%
Population Pyknosed Nuclei (%) [4]: 9% and 12%
Population Tubulin-Different-Phenotype (%) [4]: 28% and 38%
Total Cell Count [4]: 135 and 116
Population Apoptotic (%) [5]: 69% and 36%
Population Fragmented Nuclei (%) [5]: 19% and 40%
Population Healthy Nuclei (%) [5]: 58% and 47%
Population Hoechst High Intensity Objects (%) [5]: 2% and 5%
Population Membrane Permeable-Phenotype (%) [5]: 0% and 12%
Population Mitochondria Different-Phenotype (%) [5]: 1% and 9%
Population Mitotic Cells (%) [5]: 30% and 63%
Population Normal (%) [5]: 97% and 94%
Population Pyknosed Nuclei (%) [5]: 21% and 12%
Population Tubulin-Different-Phenotype (%) [5]: 33% and 70%
Total Cell Count [5]: 109 and 92
Population Apoptotic (%) [6]: 50% and 75%
Population Fragmented Nuclei (%) [6]: 21% and 29%
Population Healthy Nuclei (%) [6]: 69% and 61%
Population Hoechst High Intensity Objects (%) [6]: 2% and 3%
Population Membrane Permeable-Phenotype (%) [6]: 0% and 2%
Population Mitochondria Different-Phenotype (%) [6]: 7% and 5%
Population Mitotic Cells (%) [6]: 50% and 25%
Population Normal (%) [6]: 97% and 96%
Population Pyknosed Nuclei (%) [6]: 8% and 9%
Population Tubulin-Different-Phenotype (%) [6]: 33%
Total Cell Count [6]: 141 and 131

COc1cc(N2CCN(C)CC2)ccc1Nc1nccc(-c2cn(C)c3cnccc23)n1
Population Apoptotic (%) [1]: 11.76% and 10%
Population Fragmented Nuclei (%) [1]: 12.81% and 10.18%
Population Healthy Nuclei (%) [1]: 70.44% and 80.97%
Population Hoechst High Intensity Objects (%) [1]: 0%
Population Membrane Permeable-Phenotype (%) [1]: 3.5% and 4.92%
Population Mitochondria Different-Phenotype (%) [1]: 9.79% and 6.56%
Population Mitotic Cells (%) [1]: 88.24% and 90%
Population Normal (%) [1]: 100%
Population Pyknosed Nuclei (%) [1]: 16.75% and 8.85%
Population Tubulin-Different-Phenotype (%) [1]: 16.78% and 35.52%
Total Cell Count [1]: 203 and 226
Population Apoptotic (%) [2]: 3.08% and 5.97%
Population Healthy Nuclei (%) [2]: 41.67% and 59.65%
Population Hoechst High Intensity Objects (%) [2]: 0%
Population Membrane Permeable-Phenotype (%) [2]: 13.85% and 8.82%
Population Mitochondria Different-Phenotype (%) [2]: 35.38% and 54.9%
Population Mitotic Cells (%) [2]: 96.92% and 94.03%
Population Normal (%) [2]: 100%
Population Pyknosed Nuclei (%) [2]: 41.67% and 39.18%
Population Tubulin-Different-Phenotype (%) [2]: 55.38% and 85.29%
Total Cell Count [2]: 156 and 171
Population Apoptotic (%) [3]: 21.74% and 7.69%
Population Fragmented Nuclei (%) [3]: 12.15% and 10.47%
Population Healthy Nuclei (%) [3]: 77.1% and 84.5%
Population Hoechst High Intensity Objects (%) [3]: 0%
Population Membrane Permeable-Phenotype (%) [3]: 4.85% and 5.05%
Population Mitochondria Different-Phenotype (%) [3]: 10.3% and 3.21%
Population Mitotic Cells (%) [3]: 78.26% and 92.31%
Population Normal (%) [3]: 100%
Population Pyknosed Nuclei (%) [3]: 10.75% and 5.04%
Population Tubulin-Different-Phenotype (%) [3]: 13.94% and 38.53%
Total Cell Count [3]: 214 and 258
Population Apoptotic (%) [4]: 5.77% and 8.77%
Population Healthy Nuclei (%) [4]: 47.62% and 66.67%
Population Hoechst High Intensity Objects (%) [4]: 0%
Population Membrane Permeable-Phenotype (%) [4]: 2.86% and 10.48%
Population Mitochondria Different-Phenotype (%) [4]: 41.43% and 41.13%
Population Mitotic Cells (%) [4]: 94.23% and 91.23%
Population Normal (%) [4]: 100%
Population Pyknosed Nuclei (%) [4]: 35.37% and 30.65%
Population Tubulin-Different-Phenotype (%) [4]: 70% and 74.19%
Total Cell Count [4]: 147 and 186
Population Fragmented Nuclei (%) [5]: 17.86% and 7.25%
Population Healthy Nuclei (%) [5]: 77.23% and 87.02%
Population Hoechst High Intensity Objects (%) [5]: 0%
Population Membrane Permeable-Phenotype (%) [5]: 0% and 1.75%
Population Mitochondria Different-Phenotype (%) [5]: 12.72% and 3.95%
Population Mitotic Cells (%) [5]: 100% and 66.67%
Population Normal (%) [5]: 100%
Population Pyknosed Nuclei (%) [5]: 4.91% and 5.73%
Population Tubulin-Different-Phenotype (%) [5]: 12.72% and 38.16%
Total Cell Count [5]: 224 and 262
Population Fragmented Nuclei (%) [6]: 16.88% and 21.97%
Population Healthy Nuclei (%) [6]: 73.75% and 64.57%
Population Hoechst High Intensity Objects (%) [6]: 0%
Population Membrane Permeable-Phenotype (%) [6]: 5.08% and 2.08%
Population Mitochondria Different-Phenotype (%) [6]: 31.36% and 25%
Population Mitotic Cells (%) [6]: 66.67% and 90%
Population Normal (%) [6]: 100%
Population Pyknosed Nuclei (%) [6]: 9.38% and 13.45%
Population Tubulin-Different-Phenotype (%) [6]: 44.92% and 80.56%
Total Cell Count [6]: 160 and 223
